# According to ChEMBL document CHEMBL4513216, “Probing the Open Global Health Chemical Diversity Library for Multistage-Active Starting Points for Next-Generation Antimalarials” (ACS Infect Dis, 2020):
# Assay: Toxicity liver stage against HepG2, at 10uM
# Type: cell-based
# Parameters: test concentration 10 uM, cell line HepG2-A16-CD81EGFP
# Details: human, HepG2-A16-CD81EGFP cells; read-out: INHIBITION
# How it was run: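 Uninfected HepG2-A16-CD81EGFP cells, 3 × 10^3 per well, 1536-well, plated on prespotted compound at 10 μM final, parasite-free screening media added to match infected plates; puromycin 10 μM positive, DMSO 0.5% negative; run in parallel with 48 h PbLuc assay at 37 °C, 5% CO2; viability by CellTiter-Glo luminescence, normalized to controls.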
row,Structure (SMILES),cytotoxicity at 10 µM [%]
1,COC(=O)[C@@H]1Cc2[nH]cnc2CN1Cc1cc2ccccc2o1,0.994
2,N#CCCN1CC(O)CN(C(=O)c2cccc(C(F)(F)F)c2)CC1=O (stereo not given),7.84
3,O=S(=O)(c1cccs1)N1CCN(Cc2nc(-c3ccco3)cs2)CC1,21.2
4,CCO[C@H]1CN(C(=O)c2ccc3c(c2)OCO3)[C@@H]2COC[C@H]12,-130
5,c1csc(CN2CCc3nc(N4CCOCC4)nc(NC4CC4)c3C2)n1,0.0529
6,Cn1nnc2c1CCN(S(C)(=O)=O)C2COCC1CC1 (stereo not given),-4.6
7,c1cncc(-c2ccc3c(c2)CCC32CCNCC2)c1,-10.3
8,CC(C)N1c2sc(-c3ccccc3)nc2CC1C(=O)NC1CCCC1 (stereo not given),10.3
9,Cc1ccnc(OC[C@@]23CCO[C@@H]2CCN(S(C)(=O)=O)C3)n1,9.34
10,Oc1nnc(-c2ccccc2)c2sc(N3CCCCC3)nc12,-1.81
11,O=c1c2cc3c(cc2nnn1Cc1ccccc1Cl)OCCO3,9.32
12,Cc1nc(NCCCn2cccn2)c2c(n1)c(C)nn2C,6.64
13,CNc1cncc(C2CCN(C(=O)c3coc(C)n3)CC2)n1,0.109
14,CCc1noc(CCC(=O)N[C@@H]2CC[C@@H](n3ccnc3C)[C@@H]2O)n1,-20.5
15,COc1ccc(CN(C)[C@@H]2CN(C(=O)c3cncs3)C[C@H]2O)cc1,-12.4
16,COc1cnc(C2(O)CCN(C(=O)c3ccccn3)CC2)c(OC)n1,-8.99
17,Cc1c[nH]nc1C1CCCCN1C(=O)CCn1nccc1C (stereo not given),-6.39
18,Cc1cnc(N)c(C(=O)C2CCN(C(=O)c3ccccc3F)CC2)c1,9.96
19,CC(=O)N1CC2(CCN(Cc3ccc(Cl)cc3)C2)Cc2ccccc21 (stereo not given),7.74
20,N#Cc1cnc(NCc2cccc(C(=O)N3CCCC3)c2)c(Cl)c1,-0.657
21,CSC1(CNC(=O)N(C)Cc2ccc(C)s2)CCOCC1,-46.5
22,O=C(CN1CCc2cncnc2C1)NC(C1CC1)C1CC1,-5.42

row,Structure (SMILES),cytotoxicity at 10 µM [%]
1,COCC(=O)N[C@H](C(=O)NC(C)c1cc(C)ccc1C)C(C)C (stereo not given in full),0.341
2,CN1CCOC(CNC(=O)C2(c3ccccc3)CCC2)C1 (stereo not given),6.17
3,CCN(CC)C(=O)CCc1nc(-c2cnn3c(C)cc(C)nc23)no1,-11.5
4,CCn1nc(C)cc1C(=O)N1CCC(Nc2ccc(C)nn2)CC1,-4.32
5,Cc1c(NC(C)C(C)C)cccc1C(=O)NCc1nccn1C (stereo not given),-5.99
6,COc1ccc(C(O)CN2CC(n3cc(C)cn3)C2)cc1 (stereo not given),4.52
7,COc1c(C)cnc(CSc2nnc(NC3CC3)s2)c1C,10.9
8,CCN(CC)S(=O)(=O)N1CCCN(CC(=O)NC(C)C)CC1,2.75
9,Cc1ccc(C2CN(c3nnc(C(F)F)s3)CCO2)c(C)c1 (stereo not given),3.28
10,N#Cc1ccc(C(=O)NS(=O)(=O)c2ccc(C#N)c(Cl)c2)cc1,5.44
11,CCN(Cc1ccoc1)C(=O)NC1CCN(CC=C(C)C)CC1,-3.89
12,Cc1nn(-c2ccccc2)nc1C(=O)NCC(c1ccsc1)N(C)C (stereo not given),-22.3
13,Cc1cccc(C2(O)CCN(C(=O)c3ccccn3)CC2)c1C,-0.823
14,CS(=O)(=O)Cc1ccc(Cl)c(NCc2noc(C3CC3)n2)c1,6.95
15,COCCC1(CNC(=O)Nc2ccnc(C)c2)CCCC1,2.12
16,OC(CN1CCN(CCOCC(F)(F)F)CC1)c1ccccc1 (stereo not given),-7.99
17,Cc1cnc(CNS(=O)(=O)CCC2CCCO2)o1 (stereo not given),9.84
18,Cc1ccc(NC(=O)NCC(c2cnn(C)c2)N(C)C)c(C)c1 (stereo not given),-0.538
19,CCCn1nccc1NC(=O)c1ccc(Cl)c(N2CCNC2=O)c1,-5.07
20,CCC(Nc1ccc(CCN2CCCCC2)cc1)C(N)=O (stereo not given),4.47
21,NC1CCCN(Cc2cccc(C(F)(F)F)c2)C1=O (stereo not given),5.85
22,CC(CNC(=O)c1cnc[nH]1)Oc1ccccc1Br (stereo not given),2.74

row,Structure (SMILES),cytotoxicity at 10 µM [%]
1,CCCN(CC(=O)OC)S(=O)(=O)c1cnc2c(c1)c(C)nn2C,-2.61
2,CC(=O)NCc1ccc(-n2ccnc2C)nc1,-6.49
3,Cc1ccc(C)c(C(=O)CN2C(=O)c3ccccc3CS2(=O)=O)c1,-8.42
4,CNc1cc(N2CCCC2CNCc2ccc(Cl)o2)ncn1 (stereo not given),-11.6
5,COCCC1COC2(CCN(C(=O)c3ccsc3)CC2)C1 (stereo not given),-71.2
6,O=C(c1ccoc1)N1CCn2cnc(COCC3CC3)c2C1,-71.9
7,CN1C(=O)CC(c2cnn(C)c2)C12CCN(C(=O)c1ccnnc1)CC2 (stereo not given),-74.4
8,CCN1CCCn2c(nc(CNC(=O)c3ccsc3)cc2=O)C1,1.16
9,CCn1nc(CC(C)C)cc1C(=O)N1CC(c2ccncc2)C1,-6.38
10,Cc1nc2[nH]cc(C(=O)N3CCCCC3c3ccc(F)cc3)c(=O)n2n1 (stereo not given),3.63
11,COc1cccc2c1OCC(Cc1cc(C(=O)N3CCCC3)ccn1)C2 (stereo not given),5.15
12,CNC(=O)C1CCN(c2ncnc3c2CCN(C(=O)C2CC2)C3)C1 (stereo not given),1.67
13,CCN(Cc1nc(COC)no1)C(=O)CCNC(=O)c1ccccc1F,-4.17
14,CCC(NC(=O)C1CCN(C(C)C)CC1)c1cn2cccnc2n1 (stereo not given),-6.21
15,CN(Cc1ccc(CCC(C)(C)O)cc1)Cc1cccnc1,15
16,CCc1nccn1CC(=O)N1CCN(C2CCc3ccccc3C2)CC1 (stereo not given),-119
17,COc1cc(CNc2nc3c(c(=O)[nH]2)CCNC3)cc(OC)c1OC,4.72
18,COCCCN1CC2(CCN(C(=O)c3ncc(F)cc3F)CC2)CC1=O,-3.94
19,Cc1cc(C2CCC2)nc(NCC(C)(C)N2CCCC2)n1,-0.21
20,CNc1cc(C(=O)N2CCC3(CC2)Nc2ccccc2NC3=O)ccn1,3.46
21,CN(CCNC(=O)c1cnc(-c2ccccc2)nc1)S(C)(=O)=O,4.3
22,CCOc1ccc2nc(CN3CCC(CN)C3)ccc2c1 (stereo not given),-7.41

row,Structure (SMILES),cytotoxicity at 10 µM [%]
1,CCC(C(=O)NCCc1nc(C)cc(C(F)(F)F)n1)n1cccn1 (stereo not given),-9.77
2,CCC(C(=O)NCc1csc(N2CCOCC2)n1)n1cccn1 (stereo not given),-2.88
3,CCc1ccccc1OCCN1C[C@@H](NS(C)(=O)=O)[C@H](C(C)C)C1,-47.5
4,C[C@@H]1CN(C2CCCCC2)CC[C@@]1(O)C1CCOCC1,-7.58
5,COc1cc(-c2cnnc(NCCCOC(C)C)n2)cc(OC)c1OC,3.51
6,COCCn1ccnc1C1CCCN(c2ncnc3c2CCC3)C1 (stereo not given),1.66
7,CCN(Cc1cc(Cl)ccc1OC)Cc1cc(C)nn1C,6.62
8,O=C(Cc1ccsc1)N1CCC(Cn2cc(CCO)nn2)CC1,1.67
9,COc1cc(C)sc1C(=O)N1CC(c2cccnc2)C1,-8.97
10,N#CCCn1nc(C(F)(F)F)c2c1CCC2,-12
11,Cc1cccc(C)c1OC1CCN(Cc2ccn(C)c(=O)c2)CC1,-2.95
12,CCN(CC)Cc1ccc(C(=O)N2CCCC2c2cnn(C)c2)o1 (stereo not given),3.51
13,CCOCCCn1c(NC(=O)c2cnc(C)s2)nc2ccccc21,-30
14,CSC(C)C(=O)N(C)CCCc1cc(-c2ccccc2)no1 (stereo not given),2.63
15,NC(=O)C1CCN(C(=O)c2ccc(OCc3cscn3)cc2)CC1,-10.6
16,CN(C)c1ncccc1CNC(=O)N1CCCC1CN1CCCC1 (stereo not given),-12.4
17,Fc1ccc(-c2nc(CN3CCOC(Cn4cccn4)C3)co2)cc1 (stereo not given),-3.78
18,CC(c1nc(C2CC2)no1)N1CCN(Cc2ccc(C#N)cc2)CC1 (stereo not given),3.71
19,CC1CN(Cc2nccn2C)CCN1c1ccc2nncn2n1 (stereo not given),-8.52
20,Cc1cnn(CCNCC(=O)NCCOc2ccccc2)c1,-14
21,CC(=O)Nc1nc(C(=O)N2CCCC(n3nc(C)cc3C)C2)cs1 (stereo not given),0.74
22,O=C(CN1CCCC1Cn1cncn1)NCCc1c(F)cccc1F (stereo not given),-6.24

row,Structure (SMILES),cytotoxicity at 10 µM [%]
1,Cc1nccn1C1CCCN(C(=O)c2ccc3c(c2)COC3)C1 (stereo not given),-10.8
2,CC(=O)Nc1ccc(S(=O)(=O)NC(=O)CCC2CCCO2)cc1 (stereo not given),-5.11
3,CS(=O)(=O)NCC1CCCN(C(=O)c2cc3ccccc3o2)C1 (stereo not given),-1.82
4,Cn1ccc(CN2CCC(COC3CCCC3)CC2)cc1=O,-1.68
5,CC(C)CC(=O)N1CCC2(CC1)COCCN2Cc1ccc(F)cc1,-77.1
6,CC(C)c1nn(C)c(Cl)c1CNCc1cccnc1N(C)C,10.7
7,CC(C)N1[C@H](Cn2cncn2)C[C@@H]2CN(Cc3cccs3)CC[C@@H]21,-109
8,CN(C)C1CC2(CCN(C(=O)C3(C#N)CC3)CC2)c2ccccc21 (stereo not given),-113
9,Cc1noc(C)c1CN1CCc2ncc(CN(C)C)n2CC1,8.46
10,CCO[C@@H]1C[C@H]2CN(S(=O)(=O)c3cccs3)CCN2C1,8.52
11,Cn1cc(C[C@H]2[C@H](O)CCN2Cc2ccc(F)cc2)cn1,-75.9
12,O=C(C[C@@H]1COC[C@H]2CN(C3CCCC3)C[C@@H]12)N1CCCCO1,7.92
13,Cc1nnc(N2CCCC3(CN(Cc4ccc(F)cc4)CCO3)C2)o1 (stereo not given),-6.63
14,COc1ccc(CN2CCCn3cnc(COC(C)C)c3C2)cc1,-74.9
15,CN(C)[C@@H]1CCN(C(=O)c2cccn2C)[C@H]1Cc1cnn(C)c1,-74.6
16,Fc1cccc(CN2CCOCC3(CCN(C4CCOCC4)C3)C2)c1 (stereo not given),-0.503
17,CN(C)S(=O)(=O)N1CC[C@]2(C[C@H](OCc3ccccn3)CO2)C1,11.6
18,c1coc(COCc2ncn3c2CN(Cc2cccs2)CCC3)c1,-76.2
19,CN(C)C1COC2(CCN(S(=O)(=O)c3ccc(F)cc3)CC2)C1 (stereo not given),-129
20,CCCC(=O)N1CC[C@@H]2[C@H](CC1)N(Cc1cccc(C)n1)CCS2(=O)=O,-2.88
21,CCn1c(Cn2cncn2)nnc1C1CCN(CC2[C@H]3CNC[C@@H]23)CC1 (stereo not given in full),6.77
22,COCC(=O)NCC1(COc2cccnc2)C[C@@H](O)[C@@H](O)C1 (stereo not given in full),2.52
